# Laboratory results as given in ChEMBL document CHEMBL1148494, “Comparison between 5,10,15,20-tetraaryl- and 5,15-diarylporphyrins as photosensitizers: synthesis, photodynamic activity, and quantitative structure-activity relationship modeling” (J Med Chem, 2006).
# Where “and” joins values, the source holds several entries; their conditions need not be identical. Equal entries are not always repeated.
# System: HCT-116
# Test: Cytotoxicity against human HCT116 cell line
# Assay type: functional, cell-based
# Method in brief: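 HCT116 cells kept in DMEM, seeded at 5 × 10⁴ cells/mL, grown 48 h, then exposed to a range of PS concentrations for 24 h. PS medium swapped for PBS; visible light from a tungsten-halogen lamp for 2 h (22 mW/cm², 158.4 J/cm²). Then 24 h at 37 °C in drug-free medium. MTT 0.4 mg/mL final for 3 h; formazan in DMSO read at 570 nm. IC50 by nonlinear regression, mean of three replicates ± SE.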
row,Compound,IC50
1,C1=Cc2cc3ccc([nH]3)c(-c3ccccc3)c3ccc(cc4nc(cc1n2)C=C4)[nH]3,0.00123 µg/mL and 3.2 nM
2,C1=Cc2nc1cc1ccc([nH]1)c(-c1ccccc1)c1nc(cc3ccc([nH]3)c2-c2ccccc2)C=C1,0.00263 µg/mL and 5.66 nM
3,COc1cc(-c2c3nc(cc4ccc(cc5nc(cc6ccc2[nH]6)C=C5)[nH]4)C=C3)cc(OC)c1OC,0.00229 µg/mL and 4.8 nM
4,Oc1ccc(-c2c3nc(cc4ccc([nH]4)c(-c4ccccc4)c4nc(cc5ccc2[nH]5)C=C4)C=C3)cc1,0.00335 µg/mL and 7.01 nM
5,COc1ccc(-c2c3nc(cc4ccc([nH]4)c(-c4ccc(OC)cc4)c4nc(cc5ccc2[nH]5)C=C4)C=C3)cc1,0.0274 µg/mL and 52.5 nM
6,C1=Cc2nc1cc1ccc([nH]1)c(-c1ccccc1)c1ccc(cc3nc(c2-c2ccccc2)CC3)[nH]1,0.00151 µg/mL and 3.26 nM
7,COc1cc(-c2c3nc(cc4ccc([nH]4)c(-c4cc(OC)c(OC)c(OC)c4)c4ccc(cc5nc2C=C5)[nH]4)C=C3)cc(OC)c1OC,0.00632 µg/mL and 9.84 nM
8,Oc1cccc(-c2c3nc(cc4ccc([nH]4)c(-c4cccc(O)c4)c4nc(cc5ccc2[nH]5)C=C4)C=C3)c1,0.00351 µg/mL and 7.09 nM
9,Oc1cc(-c2c3nc(c(-c4ccccc4)c4ccc([nH]4)c(-c4ccccc4)c4nc(c(-c5ccccc5)c5ccc2[nH]5)C=C4)C=C3)cc(O)c1O,0.0353 µg/mL and 53.3 nM
10,Oc1cccc(-c2c3nc(cc4ccc([nH]4)c(-c4ccccc4)c4nc(cc5ccc2[nH]5)C=C4)C=C3)c1,0.00051 µg/mL and 1.06 nM
11,COc1cccc(-c2c3nc(cc4ccc([nH]4)c(-c4ccccc4)c4nc(cc5ccc2[nH]5)C=C4)C=C3)c1,0.00293 µg/mL and 5.94 nM
12,COc1ccc(-c2c3nc(c(-c4ccccc4)c4ccc([nH]4)c(-c4ccccc4)c4nc(c(-c5ccccc5)c5ccc2[nH]5)C=C4)C=C3)cc1,0.894 µg/mL and 1.39 µM
13,Oc1cc(-c2c3nc(cc4ccc([nH]4)c(-c4ccccc4)c4nc(cc5ccc2[nH]5)C=C4)C=C3)cc(O)c1O,0.00497 µg/mL and 9.75 nM
14,COc1ccc(-c2c3nc(cc4ccc(cc5nc(cc6ccc2[nH]6)C=C5)[nH]4)C=C3)cc1,0.00077 µg/mL and 1.85 nM
15,Oc1cccc(-c2c3nc(c(-c4ccccc4)c4ccc([nH]4)c(-c4ccccc4)c4nc(c(-c5ccccc5)c5ccc2[nH]5)C=C4)C=C3)c1,0.217 µg/mL and 344 nM
16,Oc1ccc(-c2c3nc(c(-c4ccccc4)c4ccc([nH]4)c(-c4ccccc4)c4nc(c(-c5ccccc5)c5ccc2[nH]5)C=C4)C=C3)cc1,0.145 µg/mL and 230 nM
17,COc1cccc(-c2c3nc(cc4ccc([nH]4)c(-c4cc(OC)c(OC)c(OC)c4)c4nc(cc5ccc2[nH]5)C=C4)C=C3)c1,0.00921 µg/mL and 15.8 nM
18,COc1cccc(-c2c3nc(cc4ccc([nH]4)c(-c4cccc(OC)c4)c4nc(cc5ccc2[nH]5)C=C4)C=C3)c1,0.0129 µg/mL and 24.7 nM
19,COc1cc(-c2c3nc(c(-c4ccccc4)c4ccc([nH]4)c(-c4ccccc4)c4nc(c(-c5ccccc5)c5ccc2[nH]5)C=C4)C=C3)cc(OC)c1OC,0.709 µg/mL and 1.01 µM
20,COc1ccc(-c2c3nc(cc4ccc([nH]4)c(-c4ccccc4)c4nc(cc5ccc2[nH]5)C=C4)C=C3)cc1,0.00606 µg/mL and 12.3 nM
21,COc1cc(-c2c3nc(cc4ccc([nH]4)c(-c4ccccc4)c4nc(cc5ccc2[nH]5)C=C4)C=C3)cc(OC)c1OC,0.00428 µg/mL and 7.75 nM
22,COc1ccc(-c2c3nc(cc4ccc([nH]4)c(-c4cc(OC)c(OC)c(OC)c4)c4nc(cc5ccc2[nH]5)C=C4)C=C3)cc1,0.00903 µg/mL and 15.5 nM
23,COc1cccc(-c2c3nc(c(-c4ccccc4)c4ccc([nH]4)c(-c4ccccc4)c4nc(c(-c5ccccc5)c5ccc2[nH]5)C=C4)C=C3)c1,0.0998 µg/mL and 155 nM
24,COc1ccc(-c2c3nc(c(-c4ccc(OC)cc4)c4ccc([nH]4)c(-c4cc(OC)c(OC)c(OC)c4)c4nc(c(-c5ccc(OC)cc5)c5ccc2[nH]5)C=C4)C=C3)cc1,> 1.5 µg/mL and > 1.89 µM
25,Oc1cccc(-c2c3nc(c(-c4cccc(O)c4)c4ccc([nH]4)c(-c4cccc(O)c4)c4nc(c(-c5cccc(O)c5)c5ccc2[nH]5)CC4)C=C3)c1 [TEMOPORFIN],0.00517 µg/mL and 7.6 nM
